Compound activity from PubChem BioAssay.
HNF4A DNA FP: change in binding of human HNF4A to DNA, primary screen, biochemical, fluorescence polarization, FITC-DNA. actives 0.3% (n = 360,000). 1 h. activity change, % at 10 µM; in the data active = activity change above about 30%, passing the limit was not always enough
SENP1 FRET inh: human SENP1 catalytic domain inhibitors, primary screen, biochemical, FRET, uHTS. Sentrin-specific protease 1 (Homo sapiens), Q9P0U3. recombinant SENP1 catalytic domain, CyPet-SUMO1-YPet FRET cleavage. inhibition, % at 10 µM. actives 0.21% (n = 360,000). AID 624204, 2012;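 active = inhibition at least 30% at 10 µM, raw YFP signal under a set limit, fluorescence ratio 0.5 to 1.5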;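 note: 0% = enzyme with DMSO and 100% = no enzyme wells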
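Assay system – human recombinant His6-tagged SENP1 catalytic domain enzyme · Input – SENP1 enzyme, 20 pM final · Buffer or medium – Tris pH 8 buffer plus EDTA, NaCl, BME, BSA, NP40, catalase · Schedule – 50 min reaction at room temperature · Technique – FRET read of cyan and yellow fluorescence · Control set – no-enzyme wells low, DMSO-plus-enzyme wells high control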
CSN inh: inhibitors of CSN-mediated cullin deneddylation, primary screen, biochemical, fluorescence polarization, uHTS. inhibition, % at 12.5 µM. actives 0.38% (n = 360,000). COP9 signalosome complex subunit 5 (Homo sapiens), Q92905. AID 651999, 2013. Purified CSN, SCF-Nedd8-OG deneddylation;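 active = pattern-corrected inhibition above about 35%, with an unprinted fluorescence ratio check between 0.5 and 1.5, limit read from the data, passing the limit was not always enough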;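 note: 0% = enzyme with substrate and 100% = substrate without enzyme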
Target sequence (Q92905 whole entry, looked up, one chain of several): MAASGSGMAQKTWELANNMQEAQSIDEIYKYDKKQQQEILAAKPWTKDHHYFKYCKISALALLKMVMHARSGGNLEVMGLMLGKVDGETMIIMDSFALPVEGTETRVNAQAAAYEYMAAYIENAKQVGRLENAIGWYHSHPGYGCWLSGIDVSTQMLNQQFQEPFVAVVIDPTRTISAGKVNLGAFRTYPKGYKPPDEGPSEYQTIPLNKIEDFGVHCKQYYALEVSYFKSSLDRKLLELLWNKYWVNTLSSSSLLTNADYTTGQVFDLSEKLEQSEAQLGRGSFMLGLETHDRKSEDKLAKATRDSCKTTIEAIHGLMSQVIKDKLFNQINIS
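Material: human Csn5 produced in HEK293T cells; Input: enzyme 0.24 nM; Reagent: SCFSkp2-Nedd8OG substrate at 10 nM final; Dosing: 12.5 µM compound; Incubation: 90 min reaction at room temperature; Detection: fluorescence polarization of the substrate; Evaluation: % inhibition of substrate cleavage by Csn5; Control set: substrate-only high control, full reaction low control.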
SUMO HTRF inh: inhibitors of in vitro SUMOylation cascade, primary screen, biochemical, HTRF, uHTS; SUMO-conjugating enzyme UBC9 (Homo sapiens), P63279; HTRF SUMOylation assay, SAE1/SAE2 + UBC9; inhibition, % at 35 µM; actives 0.36% (n = 290,000); AID 2006, 2009; in the data active = inhibition above about 50%, passing the limit was not always enough
TPT1 inhibitor: Candida albicans TPT1 enzyme inhibitors, primary screen, biochemical, fluorescence polarization; AID 1962, 2009; inhibition, % at 5 µM; actives 0.81% (n = 300,000); recombinant caTPT1, FP RNA substrate dephosphorylation; tRNA 2'-phosphotransferase TPT1 (Candida albicans SC5314);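 active = inhibition above the mean of all tested compounds plus 3 SD, set per screening campaign, cut at about 24% in these data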;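 note: plate controls were DMSO alone for no effect and ferristatin control at 100 nM for full effect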
Rpn11 block: Rpn11 (PSMD14) deubiquitinase inhibitors, primary screen, biochemical, fluorescence polarization, uHTS; actives 0.59% (n = 360,000); calls only at 20 µM; 26S proteasome non-ATPase regulatory subunit 14 (Homo sapiens), O00487; AID 588493, 2011; human 26S proteasome, Ub4-pepOG fluorescence polarization; 20S core pre-blocked with epoxomicin;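 active = inhibition at 20 µM, scaled to each plate's controls, above about 33%, limit read from the data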
* = called active by the depositor; i = inactive; / = not tested or not shown; + = active, no number. Only some compounds are listed: those with a hit (about 1.8% of all), similar ones and a draw of the others.

SMILES | HNF4A DNA FP | SENP1 FRET inh | CSN inh | SUMO HTRF inh | TPT1 inhibitor | Rpn11 block
O=C1c2cc([N+](=O)[O-])ccc2-c2cc(Cl)c(NC(=O)C(F)(F)F)cc21 | 23 | 2 | 3 | / | / | i
C/C(=N\NC(=O)c1cc2ccccc2cc1O)c1cc2ccccc2o1 | 3 | 29 | 3 | 56* | 4 | i
COc1ccc(S(=O)(=O)Nc2cc(OC)c(NC(=O)c3ccco3)cc2OC)cc1 | 1 | -8 | 2 | 2 | -4 | i
Cc1cc(C(=O)Nc2ccc(Cl)cc2)c(C)n1-c1ccccc1 | 1 | -14 | 3 | 88* | 1 | i
Cc1noc(C)c1COc1ccccc1C(=O)NCCc1ccc(S(N)(=O)=O)cc1 | -1 | 0 | 0 | -5 | -4 | i
Cc1nc(C(=O)N2CCOCC2)sc1C1(C)CC(c2ccccc2)=NO1 (stereo not given) | -8 | 2 | 2 | 15 | 1 | i
Cc1ccc([N+](=O)[O-])c(OCC(O)CNC(C)(C)C)c1 (stereo not given) | -1 | 4 | 0 | 8 | 0 | i
Cc1cc(C)nc(NN2C(=O)/C(=C/c3ccccc3)SC2=S)n1 | 1 | 1 | -4 | 23 | -1 | i
O=C(O)c1cnn(-c2nc(-c3ccc(Cl)c(Cl)c3)cs2)c1C(F)(F)F | -1 | 1 | 1 | 15 | -2 | i
O=C1C(Cl)=C(NC(=O)c2ccccc2)C(=O)C(Cl)=C1NC(=O)c1ccccc1 | 1 | -2 | 0 | 51* | 0 | i
COc1ccc(/C=C2\SC(=O)N(CC(=O)NNC(=O)c3ccccc3O)C2=O)cc1 | 0 | -33 | -1 | 56* | -3 | i
Cc1ccc(NC(=O)C2CC(=O)N(c3ccc4c5c(cccc35)CC4)C2)cc1 (stereo not given) | 2 | 3 | 35* | -5 | -3 | i
C=CCN1CC(C(=O)N2CCC(Cc3ccc(Cl)cc3)(C(=O)OCC)CC2)CC1=O (stereo not given) | 36* | 2 | 1 | 12 | -1 | i
S=c1[nH]nc(-c2ccco2)n1/N=C/C=C/c1ccco1 | -16 | 6 | 38* | 95 | 0 | i
O=C(NCc1ccco1)c1cccc2c1C(=O)c1ccc(/C=C/c3ccccc3)cc1S2(=O)=O | -18 | 19 | 55* | / | / | i
O=C(COc1ccc2c(-c3ccccc3)cc(=O)oc2c1)Nc1cccnc1 | 11 | 3 | 49* | 1 | 1 | i
CCC/C(C#Cc1cc(OC)cc(OC)c1)=C1/c2ccccc2C(=O)N1c1ccccc1 | 0 | -8 | -1 | / | / | i
Cc1ccc(NC(=O)CN2C(=O)N/C(=C/c3ccccc3OCc3cccc(C(=O)O)c3)C2=O)cc1 | 0 | 0 | 72* | 20 | 1 | i
O=C(Nc1ccc(Cl)c([N+](=O)[O-])c1)c1ccc(NCCCN2CCOCC2)c([N+](=O)[O-])c1 | 30 | 22 | 5 | -7 | 16 | +
Cc1c(NC(=O)CSc2nc(N)cc(N)n2)c(=O)n(-c2ccccc2)n1C | -2 | 2 | 3 | / | / | i
Cc1ccc(CNC(=O)c2ccc3c(=O)[nH]c4c(C(=O)NCC5CCCO5)sc(=S)n4c3c2)cc1 (stereo not given) | 1 | 39* | -3 | 25 | 5 | i
Fc1ccc(C2=NN(c3ccccc3)C(c3ccco3)C2)cc1 (stereo not given) | 3 | -72 | 11 | 5 | -1 | i
COc1ccc(/C=C2\Oc3cc(OCC(=O)N4CCC(C(=O)O)CC4)ccc3C2=O)c(OC)c1OC | 4 | -88 | -2 | 3 | 2 | i
CCN(CC)c1ccc2c(C)c(Cl)c(=O)oc2c1 | -14 | -28 | 1 | 15 | -5 | i
